From ChEMBL document CHEMBL1122744, “2-Chloroethyl (methylsulfonyl)methanesulfonate and related (methylsulfonyl)methanesulfonates. Antineoplastic activity in vivo” (J Med Chem, 1984)

Key:
Mus musculus [1] = assay: Change in weight by day 5, obtained by subtracting treated groups of animals minus control groups of animals at dose 200 mg/kg in exp1.; assay type: functional
How it was run: (§1)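 Mice were inoculated ip with 10^6 P388 leukemia cells on day 0, when treated and control mice weighed 19–22 g. Treatment was given ip once daily on days 1–5, within about 5 min of preparing the solution or suspension. Groups of six (occasionally five) were treated, with 30 untreated inoculated mice as controls. The day-5 weight change is the mean treated change minus the mean control change.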

Mus musculus [2] = assay: Change in weight by day 5, obtained by subtracting treated groups of animals minus control groups of animals at dose 100 mg/kg in exp1.; assay type: functional; how it was run: as §1
Mus musculus [3] = assay: Change in weight by day 5, obtained by subtracting treated groups of animals minus control groups of animals at dose 100 mg/kg in exp2*-mortality was 5/6 by day 7; assay type: functional
How it was run: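 Mice were inoculated ip with 10^6 P388 leukemia cells on day 0 and weighed 19–22 g that day. Compound was given ip once daily on days 1–5, within about 5 min of preparing the solution or suspension, to groups of six (occasionally five). Thirty inoculated untreated mice served as controls. The value is the average weight change of treated mice minus that of controls on day 5.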

Mus musculus [4] = assay: Change in weight by day 5, obtained by subtracting treated groups of animals minus control groups of animals at dose 12 mg/kg in exp2; assay type: functional; how it was run: as §1
Mus musculus [5] = assay: Change in weight by day 5, obtained by subtracting treated groups of animals minus control groups of animals at dose 25 mg/kg in exp1.; assay type: functional; how it was run: as §1
Mus musculus [6] = assay: Change in weight by day 5, obtained by subtracting treated groups of animals minus control groups of animals at dose 25 mg/kg in exp2; assay type: functional; how it was run: as §1
Mus musculus [7] = assay: Change in weight by day 5, obtained by subtracting treated groups of animals minus control groups of animals at dose 50 mg/kg in exp1.; assay type: functional; how it was run: as §1
Mus musculus [8] = assay: Change in weight by day 5, obtained by subtracting treated groups of animals minus control groups of animals at dose 50 mg/kg in exp2; assay type: functional; how it was run: as §1
Mus musculus [9] = assay: Mortality by day 5 expressed as number of mice died to the total treated at dose 100 mg/kg in exp1; 0/6; assay type: ADME, organism-based; design: dose 100 mg/kg; conditions: in vivo
Mus musculus [10] = assay: Mortality by day 5 expressed as number of mice died to the total treated at dose 100 mg/kg in exp2; 2/6; assay type: ADME, organism-based; design: dose 100 mg/kg; conditions: in vivo
Mus musculus [11] = assay: Mortality by day 5 expressed as number of mice died to the total treated at dose 12 mg/kg in exp2; 0/6; assay type: ADME, organism-based; design: dose 12 mg/kg; conditions: in vivo
Mus musculus [12] = assay: Median survival time of the treated control groups, in which there are no 30-day survivors at dose 12 mg/kg in exp2; assay type: functional
Mus musculus [13] = assay: Median survival time of the treated control groups, in which there are no 30-day survivors at dose 100 mg/kg in exp1; assay type: functional
Mus musculus [14] = assay: Median survival time of the treated control groups, in which there are no 30-day survivors at dose 100 mg/kg in exp2; assay type: functional
Mus musculus [15] = assay: Median survival time of the treated control groups, in which there are no 30-day survivors at dose 25 mg/kg in exp1; assay type: functional
Mus musculus [16] = assay: Mortality by day 5 expressed as number of mice died to the total treated at dose 200 mg/kg in exp1; 5/6; assay type: ADME, organism-based; design: dose 200 mg/kg; conditions: in vivo
Mus musculus [17] = assay: Mortality by day 5 expressed as number of mice died to the total treated at dose 25 mg/kg in exp1; 0/6; assay type: ADME, organism-based; design: dose 25 mg/kg; conditions: in vivo
Mus musculus [18] = assay: Mortality by day 5 expressed as number of mice died to the total treated at dose 25 mg/kg in exp2; 0/6; assay type: ADME, organism-based; design: dose 25 mg/kg; conditions: in vivo
Mus musculus [19] = assay: Mortality by day 5 expressed as number of mice died to the total treated at dose 50 mg/kg in exp1; 0/6; assay type: ADME, organism-based; design: dose 50 mg/kg; conditions: in vivo
Mus musculus [20] = assay: Mortality by day 5 expressed as number of mice died to the total treated at dose 50 mg/kg in exp2; 0/6; assay type: ADME, organism-based; design: dose 50 mg/kg; conditions: in vivo
Mus musculus [21] = assay: Median survival time of the treated control groups, in which there are no 30-day survivors at dose 25 mg/kg in exp2; assay type: functional
[22] = Median survival time of the treated control groups, in which there are no 30-day survivors at dose 50 mg/kg in exp1; assay type: functional
[23] = Median survival time of the treated control groups, in which there are no 30-day survivors at dose 50 mg/kg in exp2; assay type: functional
Mus musculus [24] = assay: Median survival time of the untreated control groups, in which there are no 30-day survivors at dose 25 mg/kg in exp1; assay type: functional
[25] = Median survival time of the untreated control groups, in which there are no 30-day survivors at dose 50 mg/kg in exp1; assay type: functional
Mus musculus [26] = assay: Median survival time of the untreated control groups, in which there are no 30-day survivors at dose 100 mg/kg in exp1; assay type: functional
Mus musculus [27] = assay: Median survival time of the untreated control groups, in which there are no 30-day survivors at dose 100 mg/kg in exp2; assay type: functional
Mus musculus [28] = assay: Median survival time of the untreated control groups, in which there are no 30-day survivors at dose 12 mg/kg in exp2; assay type: functional
Mus musculus [29] = assay: Median survival time of the untreated control groups, in which there are no 30-day survivors at dose 200 mg/kg in exp1; assay type: functional
[30] = Ratio of number of 60-day survivors to the total treated mice at dose 100 mg/kg in exp1; 0/6; assay type: functional
[31] = Ratio of number of 60-day survivors to the total treated mice at dose 100 mg/kg in exp2; 0/6; assay type: functional
Mus musculus [32] = assay: Ratio of median survival times for non-survivors at dose 50 mg/kg in exp2; assay type: functional
How it was run: (§2)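 Mice were inoculated ip with 10^6 P388 leukemia cells on day 0. Groups of six (occasionally five) were dosed ip qd on days 1–5 with fresh suspensions; 30 mice served as untreated controls. Deaths were recorded daily up to day 60. T/C% compares the median survival of treated non-survivors (<60 days) with the control median. Medians used grouped data when there were no 30-day survivors, otherwise ungrouped data. t = toxic.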

[33] = Ratio of number of 30-day survivors to the total treated mice at dose 100 mg/kg in exp1; 1/6; assay type: functional
Mus musculus [34] = assay: Ratio of number of 30-day survivors to the total treated mice at dose 100 mg/kg in exp2*-toxic; 1/6; assay type: ADME, organism-based; design: dose 100 mg/kg; conditions: in vivo, 720 h
[35] = Median survival time of the untreated control groups, in which there are no 30-day survivors at dose 25 mg/kg in exp2; assay type: functional
[36] = Ratio of median survival times for non-survivors at dose 100 mg/kg in exp2; assay type: functional; how it was run: as §2
[37] = Ratio of median survival times for non-survivors at dose 12 mg/kg in exp2; assay type: functional; how it was run: as §2
[38] = Ratio of median survival times for non-survivors at dose 200 mg/kg in exp1; t= toxic; assay type: ADME, organism-based; design: dose 200 mg/kg; conditions: in vivo; how it was run: as §2
[39] = Ratio of median survival times for non-survivors at dose 100 mg/kg in exp1; assay type: functional; design: unit: %; how it was run: as §2
[40] = Ratio of median survival times for non-survivors at dose 25 mg/kg in exp2; assay type: functional; how it was run: as §2
[41] = Ratio of median survival times for non-survivors at dose 50 mg/kg in exp1; assay type: functional; design: unit: %; how it was run: as §2
[42] = Ratio of median survival times for non-survivors at dose 25 mg/kg in exp1; assay type: functional

Structure (SMILES): CS(=O)(=O)CS(=O)(=O)OCCBr
- Change in weight (Mus musculus [1]): -5.4
- Change in weight (Mus musculus [2]): -2.9
- Change in weight (Mus musculus [3]): -4.7
- Change in weight (Mus musculus [4]): 0.3
- Change in weight (Mus musculus [5]): -0.8
- Change in weight (Mus musculus [6]): -1.5
- Change in weight (Mus musculus [7]): -2.1
- Change in weight (Mus musculus [8]): -1.8
- Mortality (Mus musculus [9]): 0
- Mortality (Mus musculus [10]): 2
- Mortality (Mus musculus [11]): 0
- Median survival time (Mus musculus [12]): 12.8
- Median survival time (Mus musculus [13]): 23.5
- Median survival time (Mus musculus [14]): 7
- Median survival time (Mus musculus [15]): 14.3
- Mortality (Mus musculus [16]): 5
- Mortality (Mus musculus [17]): 0
- Mortality (Mus musculus [18]): 0
- Mortality (Mus musculus [19]): 0
- Mortality (Mus musculus [20]): 0
- Median survival time (Mus musculus [21]): 16
- Median survival time [22]: 16.7
- Median survival time [23]: 18
- Median survival time (Mus musculus [24]): 10.5
- Median survival time [25]: 10.5
- Median survival time (Mus musculus [26]): 10.5
- Median survival time (Mus musculus [27]): 13
- Median survival time (Mus musculus [28]): 13
- Median survival time (Mus musculus [29]): 10.5
- Ratio [30]: 0
- Ratio [31]: 0
- Ratio (Mus musculus [32]): 138
- Ratio [33]: 1
- Ratio (Mus musculus [34]): 1
- Median survival time [35]: 13
- Ratio [36]: 54
- Ratio [37]: 98
- Ratio [38]: Toxic
- Ratio [39]: 224
- Ratio [40]: 123
- Ratio [41]: 159
- Ratio [42]: 136
